High-throughput results as filed in PubChem.
H9c2 protect = protects H9c2 cardiomyocytes from peroxide injury | H2O2 injury protection, ATPLite, 2 h | protection from H2O2 cell death, % at 20 µM | hit rate 0.63% among 360,000 | AID 588492;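 active means compounds giving at least 50% protection of heart cells from peroxide-induced death in the single-dose screen, raw or plate-pattern-corrected value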;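 further: 0% = DMSO wells with peroxide and 100% = DMSO wells without peroxide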
UCH37 inh = inhibitors of human deubiquitinating enzyme UCH37. Q9Y5K5. hit rate 0.33% among 330,000. AID 588478. purified proteasome/UCH37, Ub-AMC cleavage fluorescence. inhibition, % (test concentration not listed);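 active means mean inhibition over replicate wells above about 20%, limit read from the data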;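 further: 0% = compound-free wells with enzyme and 100% = wells lacking proteasome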
Target sequence (Q9Y5K5 whole entry, looked up): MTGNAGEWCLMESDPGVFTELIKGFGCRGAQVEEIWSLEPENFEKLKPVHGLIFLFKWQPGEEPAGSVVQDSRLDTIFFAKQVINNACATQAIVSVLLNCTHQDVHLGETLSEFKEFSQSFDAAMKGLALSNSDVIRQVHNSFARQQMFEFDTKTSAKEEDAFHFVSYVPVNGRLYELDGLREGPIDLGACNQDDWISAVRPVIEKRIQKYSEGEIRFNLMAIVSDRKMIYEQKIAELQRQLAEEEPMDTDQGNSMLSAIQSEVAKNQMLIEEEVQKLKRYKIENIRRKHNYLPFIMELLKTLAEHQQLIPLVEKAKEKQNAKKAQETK
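Assay system: Proteasome-bound UCH37. Buffer or medium: pH 7.4 Tris-HCl (50 mM) with ovalbumin, ATP-MgCl2, DTT. Incubation: 30 min preincubation with enzyme, 25 min cleavage at room temperature. Measured by: fluorescence, ex 355 nm, em 460 nm. Read-out basis: percent inhibition. Control set: wells without proteasome as full block, compound-free enzyme plus substrate as uninhibited.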
beta cell repl = MIN6 beta-cell proliferation induction; AID 2380; hit rate 0.29% among 330,000; MIN6 cells proliferation, ATPlite luminescence, 48 h; cells starved in 0.2% serum; 100% = growth in 10% serum; proliferation, % at 10 µM;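 active means compounds whose signal lies at least 3.5 SD above the mean of all wells on their plate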;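 further: 0% = DMSO-treated cells in low-serum medium and 100% = 10% serum control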
CRFBP-R2 block = CRF-BP/CRF-R2 complex antagonism. inhibition, % at 11.8 µM. HEK293 CRF-R2/CRF-BP, CRF-induced calcium fluorescence. hit rate 0.59% among 350,000. AID 588475;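 active means inhibition of the ligand-induced calcium signal above about 50% at the single tested concentration, limit read from the data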
hiPSC survival = hiPSC single-cell survival enhancement; ATPlite luminescence; 100% = ROCK inhibitor wells, 0% = DMSO; survival enhancement, % at 20 µM; hit rate 0.044% among 360,000; in the data active means survival enhancement above about 18%;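 further: cells exposed to compounds for 16 hours before the ATP read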
CRFBP-R2 agonist = agonists of human CRF-binding protein/CRF-R2 receptor complex | HEK293 CRF-R2/CRF-BP, calcium dye fluorescence (FLIPR); percent of saturating CRF peptide response | activation, % at 13.2 µM | hit rate 0.46% among 350,000;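 active means activation of at least 50%, plus an integration ratio under a set limit after plate pattern correction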;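 further: plate controls were neutral control wells without compound for no effect and CRF at EC100 for full effect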
An asterisk follows results filed as active; x = no result given. A selection: hits, their analogues and other compounds. The true share with any hit is near 2.1%.

SMILES	H9c2 protect	UCH37 inh	beta cell repl	CRFBP-R2 block	hiPSC survival	CRFBP-R2 agonist
COc1cccc(C(=O)N2CCOCC2)c1OC	-0.4	2.4	-0.6	15.4	0.1	0.6
CC(NC(=O)c1ccccc1F)C12CC3CC(CC(C3)C1)C2 (stereo unspecified)	-1.1	1.9	-3.1	-1.4	-1.6	-0.7
O=C(NN=Cc1ccccc1[N+](=O)[O-])c1ccc(COc2ccccc2-c2ccccc2)cc1	x	5.9	x	x	x	x
CC(C)NC(=O)c1sc2nc(-c3cccs3)cc(-c3cccs3)c2c1N	x	-7.9	-4.7	-32.9	x	0.8
FC(F)(F)c1nnc2ccc(N3CCCC3)nn12	51.5*	1.8	-2.5	-0.8	0.1	0.2
COc1ccccc1-n1c(SCC(N)=O)nnc1-c1ccc(S(=O)(=O)N2CCCCC2)cc1	0.1	2.5	-1.8	-88.5	0.9	62.3*
O=C1S/C(=C/c2ccc(N3CCOCC3)o2)C(=O)N1Cc1ccc(F)cc1	2.2	6.6	-5.6	-132.1	2.1	114.3*
CCOc1ccc(NC(=O)Cn2c(=O)oc3ccccc32)cc1	-14.1	30.5*	-3.4	-5.3	1.6	0.2
CC1CCN(c2ccc3c(c2)S(=O)(=O)c2cccc(C(=O)NCc4ccc(F)cc4)c2C3=O)CC1	3.3	-0.4	-1.0	-33.8	-3.9	85.4*
CC(C)C1Nc2ccc(C(=O)N3CCN(c4ccccn4)CC3)cc2NC1=O (stereo unspecified)	51.4*	1.5	1.2	-1.9	-0.1	-0.1
COCc1cc(C)nc(SCC(=O)c2ccc(O)c(O)c2)c1C#N	76.1*	7.0	-1.3	-5.8	-0.2	-0.4
COC(=O)c1ccc(C=NNC(=O)C(=O)NCc2ccccc2)cc1	x	5.4	x	x	x	x
COc1ccc(N(Cc2cc3cc(OC)ccc3[nH]c2=O)C(=O)c2cccnc2)cc1	108.6*	-67.9	-2.2	-0.6	-0.8	-0.2
COc1cc(C(=O)NCC(=O)N/N=C/c2ccc(-c3cccc([N+](=O)[O-])c3)o2)cc(OC)c1OC	66.3*	x	-1.0	-0.5	-0.5	0.0
COc1ccc(-c2[nH]ncc2C=NNC(=O)c2ccc(C(C)(C)C)cc2)cc1OC	x	1.7	x	x	x	x
C[n+]1c2cc(N)ccc2cc2ccc(N)cc21	-38.2	x	x	-208.7	-5.2	224.6*
Cc1ccc(N2C(=O)c3ccccc3NC2c2ccccc2O)cc1 (stereo unspecified)	-5.9	-91.7	-3.6	-13.9	-0.4	-0.1
O=C(NC(Nc1nc2ccc([N+](=O)[O-])cc2s1)(C(F)(F)F)C(F)(F)F)c1cccnc1	-34.6	9.8	-6.1	59.9*	-1.6	57.2*
N#CCCN(C(=O)COC(=O)CCc1nc2ccccc2c(=O)[nH]1)c1ccc(F)cc1	53.6*	5.2	-1.5	7.0	0.2	0.3
Cc1ccc(C=NNc2nc3c([nH]2)c(=O)n(C)c(=O)n3C)cc1	70.4*	-10.5	x	-13.3	3.1	-1.9
COc1ccc(C)cc1Nc1n[n+](C)c(-c2ccc(O)cc2O)s1	-2.2	22.5*	-1.2	7.3	0.1	-1.2
O=S(=O)(NC1CCCCC1N1CCN(c2cccc(Cl)c2)CC1)c1ccccc1 (stereo unspecified)	-3.6	2.0	-2.2	-26.2	-0.5	8.6
CC(C)(C)OC(=O)C[C@@H]1C/C=C\C[C@@H](CC(=O)N(CCO)Cc2ccccc2)C(=O)NC[C@@H](c2ccccc2)OC1=O	16.1	0.0	0.0	-8.4	-2.0	-2.0
CN(C)c1ccc(N=Cc2nc(-c3ccccc3)oc2O)cc1	3.8	8.1	3.1	-172.1	0.9	161.3*
C[C@H](CO)N1C[C@H](C)[C@@H](CN(C)S(=O)(=O)c2cccs2)Oc2ccc(NC(=O)Nc3ccccc3)cc2C1=O	67.5*	5.1	-0.2	9.6	0.8	-1.3
SMILES	H9c2 protect	UCH37 inh	beta cell repl	CRFBP-R2 block	hiPSC survival	CRFBP-R2 agonist
CCCN1C(=O)/C(=C/c2ccncc2)SC1=S	-6.0	10.4	-0.6	-0.1	-0.8	-0.7
COc1cccc2c(SCC(=O)N/N=C/c3ccccc3)cc(C)nc12	-2.3	x	4.4	-41.5	-2.1	1.1
ON=Cc1ccccc1OCc1ccc(Cl)cc1	x	2.5	x	x	x	x
Cc1ccc(SCc2cc(=O)[nH]c(SCC(=O)Nc3cc(Cl)ccc3Cl)n2)cc1	-2.1	3.2	-3.2	68.0*	-0.2	0.5
N#C/C(=C\c1ccc(N2CCCCC2)o1)C(=O)Nc1cccc(Br)c1	-14.9	4.0	2.7	-265.5	-1.5	312.1*
Cc1cccc(C(=O)NC(=S)NNC(=O)Cc2ccccc2)c1	23.7	-0.9	0.0	17.2	-0.2	136.5*
COC(=O)c1cc(OC)c(OC)cc1NC(=O)c1c(-c2ccccc2)noc1C	6.8	-0.2	6.8	67.6*	-0.6	-1.3
CN(C)CCCNCCCNC(=O)C(=NO)c1ccccn1	x	1.0	x	x	x	x
O=C(NN=Cc1ccc(Cl)cc1)c1sccc1OCc1ccc(F)cc1	x	-5.2	x	x	x	x
CCOC(=O)Nc1ccc(Oc2ccccc2)cc1	-3.4	3.9	-3.5	56.9*	2.1	1.0
COc1cc(-c2nnc(-c3ccccc3)o2)cc(OC)c1OC	35.6	-0.5	0.0	-2.1	8.6	-2.2
Cc1cc2c(cc1C)NC(c1c(C)n(C)n(-c3ccccc3)c1=O)C1=C(CC(C)(C)CC1=O)N2 (stereo unspecified)	10.2	8.6	-3.1	-2.9	-1.8	62.7*
COc1ccc(C/C(N)=N/OC(=O)COc2ccccc2C)cc1	-1.5	3.0	0.0	38.8	1.5	-0.4
O=C(C[C@H]1C[C@H](C(=O)N2CCCCC2)[C@@]2(CCc3ccccc3)c3[nH]c4ccc(Cl)cc4c3CCN2C1=O)NCCCn1ccnc1	-8.9	2.1	x	-7.7	1.0	7.5
FC(F)(F)c1nnc2ccc(N3CCCCCC3)nn12	-0.2	7.0	-0.1	-2.5	9.7	-2.0
Cc1cc(NC(=O)CCSc2nc(-c3ccco3)cc(C(F)(F)F)n2)no1	-3.4	-37.8	-1.2	91.0*	3.4	2.1
Cc1cc(C(F)(F)F)nn1CC(=O)N(C)C1CCCCC1	12.8	32.0*	1.8	-43.4	2.6	0.5
Cc1ccsc1C=NNc1nc(Cl)c(Cl)cc1Cl	x	-11.3	x	x	x	x
N#Cc1cccc(NC(=O)Nc2cccs2)c1	-13.1	1.6	-3.2	107.9*	-1.3	8.0
Cc1ccc(C(=O)O/N=C\c2ccc(N3CCCCC3)c([N+](=O)[O-])c2)cc1	-18.5	x	-2.3	-4.3	1.7	-1.4
Cc1ccc(S(=O)(=O)CCC(=O)Nc2cc(Cl)ccc2-n2cncn2)cc1	4.7	1.4	-2.0	50.3*	-0.4	-0.2
CCOC(=O)C1CCN(c2cc3c(cc2NC(=O)c2ccccc2Br)n(C)c(=O)n3C)CC1	51.9*	2.6	-3.6	-3.5	1.3	-5.3
O=C(NN=Cc1ccccn1)c1ccc([N+](=O)[O-])cc1	x	3.3	x	x	x	x
Cc1cc(C=NNC(N)=S)c(C)n1-c1ccc(Cl)c(Cl)c1	x	-1.9	x	x	x	x
COc1ccc(NC(=O)NCCCN2CCc3ccccc3C2)cc1	8.3	-1.9	-0.6	52.3*	0.0	-1.9
CC(=NNC(=O)c1cccc(O)c1)c1cccc(NC(=O)c2ccc(F)cc2)c1	x	0.6	x	x	x	x
